Data set [1] addresses T1, CYP1A2 (Homo sapiens, UniProt P05177).
T1 sequence (P05177 1-516): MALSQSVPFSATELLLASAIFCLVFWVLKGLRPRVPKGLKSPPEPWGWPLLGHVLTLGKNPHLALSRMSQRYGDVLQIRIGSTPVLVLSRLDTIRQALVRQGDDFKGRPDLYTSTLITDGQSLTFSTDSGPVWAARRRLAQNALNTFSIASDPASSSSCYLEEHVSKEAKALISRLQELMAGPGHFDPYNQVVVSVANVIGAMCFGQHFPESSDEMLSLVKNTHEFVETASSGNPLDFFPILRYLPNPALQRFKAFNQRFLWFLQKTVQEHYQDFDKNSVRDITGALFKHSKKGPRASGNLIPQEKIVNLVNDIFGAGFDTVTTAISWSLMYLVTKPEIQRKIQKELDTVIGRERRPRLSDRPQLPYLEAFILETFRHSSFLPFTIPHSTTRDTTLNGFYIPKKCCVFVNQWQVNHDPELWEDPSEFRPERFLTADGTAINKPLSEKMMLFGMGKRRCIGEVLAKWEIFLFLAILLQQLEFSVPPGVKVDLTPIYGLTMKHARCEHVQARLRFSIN
The experiment in a line: biochemical. Format: in vitro ADME. As to conditions: read-out: IC50, CYP1A2; human liver microsomes; substrate phenacetin.

Data set [2] addresses T2, CYP2A6 (Homo sapiens, UniProt P11509).
T2 sequence (P11509 1-494): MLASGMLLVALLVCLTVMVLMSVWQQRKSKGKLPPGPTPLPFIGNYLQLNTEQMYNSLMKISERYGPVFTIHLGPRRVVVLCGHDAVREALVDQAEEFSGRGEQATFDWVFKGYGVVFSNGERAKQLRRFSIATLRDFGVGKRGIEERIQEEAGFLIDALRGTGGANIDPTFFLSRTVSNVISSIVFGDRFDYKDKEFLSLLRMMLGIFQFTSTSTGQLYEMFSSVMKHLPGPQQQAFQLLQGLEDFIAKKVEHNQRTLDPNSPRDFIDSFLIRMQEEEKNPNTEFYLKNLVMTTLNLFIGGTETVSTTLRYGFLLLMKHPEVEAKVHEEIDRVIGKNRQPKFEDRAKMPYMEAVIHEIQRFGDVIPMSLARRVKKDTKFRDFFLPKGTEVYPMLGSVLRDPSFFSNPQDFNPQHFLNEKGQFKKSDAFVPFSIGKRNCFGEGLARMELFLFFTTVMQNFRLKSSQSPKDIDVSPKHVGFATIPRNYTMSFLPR
Put plainly: CYP2A6 inhibition in human liver microsomes. Format: in vitro ADME. To be noted: read-out: IC50, CYP2A6; human liver microsomes; substrate coumarin. In a few lines: (§1)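 Pooled human liver microsomes were incubated with standard CYP-selective substrates, with and without test compound at 0.03–100 μM. Standard selective inhibitors for each isoform ran in parallel as positive controls. Read-out was IC50. For CYP3A4 only, time-dependent inhibition was also tested after 30 min preincubation, using midazolam and testosterone as substrates.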

The target in data set [3] is T3, CYP2B6 (Homo sapiens, UniProt P20813).
T3 sequence (P20813 1-491): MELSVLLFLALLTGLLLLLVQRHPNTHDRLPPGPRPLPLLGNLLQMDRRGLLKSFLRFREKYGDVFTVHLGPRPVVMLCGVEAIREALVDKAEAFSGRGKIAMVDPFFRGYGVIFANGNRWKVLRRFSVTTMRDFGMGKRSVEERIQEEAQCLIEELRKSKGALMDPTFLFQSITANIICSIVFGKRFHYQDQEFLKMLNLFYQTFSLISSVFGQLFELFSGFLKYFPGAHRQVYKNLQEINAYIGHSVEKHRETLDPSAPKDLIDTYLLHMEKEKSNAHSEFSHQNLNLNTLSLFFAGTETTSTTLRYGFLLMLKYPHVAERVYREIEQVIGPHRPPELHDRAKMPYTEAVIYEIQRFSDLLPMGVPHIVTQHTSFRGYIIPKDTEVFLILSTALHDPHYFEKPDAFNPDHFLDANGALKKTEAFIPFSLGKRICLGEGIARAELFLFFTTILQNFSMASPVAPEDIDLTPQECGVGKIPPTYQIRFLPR
Put plainly: biochemical. Format: in vitro ADME. To be noted: read-out: IC50, CYP2B6; human liver microsomes; substrate bupropion. In general terms: Microsomes from liver hold many membrane-bound enzymes, among them those of drug oxidation.

Data set [4] concerns the target T4, CYP2C8 (Homo sapiens, UniProt P10632).
T4 sequence (P10632 1-490): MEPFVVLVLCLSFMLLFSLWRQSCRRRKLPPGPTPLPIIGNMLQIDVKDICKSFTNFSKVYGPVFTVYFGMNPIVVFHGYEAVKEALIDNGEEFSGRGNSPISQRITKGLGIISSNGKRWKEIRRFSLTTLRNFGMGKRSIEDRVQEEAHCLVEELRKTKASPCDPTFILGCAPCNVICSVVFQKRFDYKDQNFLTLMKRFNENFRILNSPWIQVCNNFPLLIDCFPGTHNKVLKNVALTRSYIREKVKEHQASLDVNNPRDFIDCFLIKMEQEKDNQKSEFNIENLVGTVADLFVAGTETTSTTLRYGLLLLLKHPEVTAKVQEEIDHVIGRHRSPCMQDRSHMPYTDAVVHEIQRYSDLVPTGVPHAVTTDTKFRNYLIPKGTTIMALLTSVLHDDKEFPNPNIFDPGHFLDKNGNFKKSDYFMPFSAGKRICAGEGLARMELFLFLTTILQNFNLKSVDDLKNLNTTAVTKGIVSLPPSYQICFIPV
Put plainly: CYP2C8 inhibition in human liver microsomes. Format: in vitro ADME. As to conditions: read-out: IC50, CYP2C8; human liver microsomes; substrate amodiaquine. In a few lines: as §1

Data set [5] deals with CYP2C9 (Homo sapiens, UniProt P11712). The experiment in a line: CYP2C9 inhibition in human liver microsomes. Format: in vitro ADME. To be noted: read-out: IC50, CYP2C9; human liver microsomes; substrate diclofenac. Put shortly: as §1
Chain of CYP2C9 (P11712 whole entry): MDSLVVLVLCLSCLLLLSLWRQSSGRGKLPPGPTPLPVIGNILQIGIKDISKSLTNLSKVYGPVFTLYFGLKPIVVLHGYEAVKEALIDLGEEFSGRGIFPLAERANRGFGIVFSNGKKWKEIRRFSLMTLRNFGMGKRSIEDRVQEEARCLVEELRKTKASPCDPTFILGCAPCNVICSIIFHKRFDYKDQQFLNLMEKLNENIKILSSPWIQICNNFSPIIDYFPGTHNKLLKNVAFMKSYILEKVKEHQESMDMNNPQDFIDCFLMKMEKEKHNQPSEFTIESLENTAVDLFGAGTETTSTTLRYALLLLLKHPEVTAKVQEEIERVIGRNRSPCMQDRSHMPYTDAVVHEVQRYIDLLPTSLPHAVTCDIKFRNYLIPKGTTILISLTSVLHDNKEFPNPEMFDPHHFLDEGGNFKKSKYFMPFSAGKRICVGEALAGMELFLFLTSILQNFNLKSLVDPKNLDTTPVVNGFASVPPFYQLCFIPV
For data set [6], the target named is CYP2C19 (Homo sapiens, UniProt P33261). The experiment in a line: CYP2C19 inhibition in human liver microsomes. Format: in vitro ADME. To be noted: read-out: IC50, CYP2C19; human liver microsomes; substrate S-mephenytoin. In a few lines: as §1
Chain of CYP2C19 (P33261 whole entry): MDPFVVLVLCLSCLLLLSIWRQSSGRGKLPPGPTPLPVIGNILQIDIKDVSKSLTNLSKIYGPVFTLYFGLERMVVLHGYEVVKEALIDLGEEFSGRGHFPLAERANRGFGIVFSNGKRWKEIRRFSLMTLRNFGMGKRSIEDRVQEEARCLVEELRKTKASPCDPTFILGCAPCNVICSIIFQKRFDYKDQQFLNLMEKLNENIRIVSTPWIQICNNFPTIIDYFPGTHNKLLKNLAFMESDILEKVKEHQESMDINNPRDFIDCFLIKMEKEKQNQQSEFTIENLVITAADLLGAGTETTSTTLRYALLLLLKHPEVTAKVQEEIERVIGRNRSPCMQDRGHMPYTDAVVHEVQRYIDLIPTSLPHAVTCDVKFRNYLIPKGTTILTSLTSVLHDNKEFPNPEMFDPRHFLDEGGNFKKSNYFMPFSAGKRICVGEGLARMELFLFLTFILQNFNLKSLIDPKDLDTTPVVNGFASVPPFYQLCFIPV
In data set [7] the target is CYP2D6 (Homo sapiens, UniProt P10635). Put plainly: CYP2D6 inhibition in human liver microsomes. Format: in vitro ADME. To be noted: read-out: IC50, CYP2D6; human liver microsomes; substrate dextromethorphan. In a few lines:
as §1

Data set [8] concerns the target CYP2E1 (Homo sapiens, UniProt P05181). The experiment in a line: CYP2E1 inhibition in human liver microsomes. Format: in vitro ADME. As to conditions: read-out: IC50, CYP2E1; human liver microsomes; substrate chlorzoxazone. Put shortly: as §1
Data set [9] concerns the target CYP3A4 (Homo sapiens, UniProt P08684). The experiment in a line: CYP3A4 inhibition in human liver microsomes. As to conditions: human liver microsomes. Format: in vitro ADME. In a few lines:
as §1

For data set [10], the target named is T5, UGT1A1 (Homo sapiens, UniProt P22309).
T5 sequence (P22309 26-533): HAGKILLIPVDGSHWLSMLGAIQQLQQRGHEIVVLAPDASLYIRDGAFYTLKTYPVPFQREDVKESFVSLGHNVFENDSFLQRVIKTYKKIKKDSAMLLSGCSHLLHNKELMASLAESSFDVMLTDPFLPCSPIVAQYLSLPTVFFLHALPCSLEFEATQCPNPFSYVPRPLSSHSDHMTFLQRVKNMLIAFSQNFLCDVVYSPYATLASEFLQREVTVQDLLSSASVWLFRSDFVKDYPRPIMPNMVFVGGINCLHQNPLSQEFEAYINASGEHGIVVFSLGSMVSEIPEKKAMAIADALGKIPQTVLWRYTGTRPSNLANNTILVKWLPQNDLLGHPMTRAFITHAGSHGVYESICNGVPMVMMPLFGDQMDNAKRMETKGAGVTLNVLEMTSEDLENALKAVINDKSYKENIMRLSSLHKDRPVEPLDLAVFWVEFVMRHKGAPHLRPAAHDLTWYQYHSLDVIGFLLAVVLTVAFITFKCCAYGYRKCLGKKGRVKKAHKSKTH
The experiment in a line: UGT1A1 inhibition in human liver microsomes. Format: in vitro ADME. To be noted: read-out: IC50, UGT1A1, substrate estradiol. In a few lines:
(§2)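 Glucuronidation of UGT-selective substrates was measured in human liver microsomes with and without test compound, using a rank-order approach. Standard inhibitors for each isoform were incubated in parallel as positive controls.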

The target in data set [11] is UGT1A9 (Homo sapiens, UniProt O60656). The experiment in a line: UGT1A9 inhibition in human liver microsomes. Format: in vitro ADME. In a few lines:
as §2

The nature of data set [12]: Clinical plasma and intestinal concentrations of darolutamide. Also on record: species or system human.
The format of data set [13] is in vivo, human. To be noted: healthy male volunteers.
Data set [14] can be described thus: Phase I study: darolutamide effect on rosuvastatin pharmacokinetics. Format: in vivo, human.
The conditions of data set [15]: cited from earlier work.
The mark [16] stands for this setting: read-out: IC50, CYP3A4 (with pre-incubation), substrate midazolam, 30 min pre-incubation.
Setting [17] is: read-out: IC50, CYP3A4 (with pre-incubation), substrate testosterone, 30 min pre-incubation.
Where [18] appears, read: read-out: IC50, CYP3A4, substrate midazolam.
Setting [19] is: read-out: IC50, CYP3A4, substrate testosterone.
Where [20] appears, read: midazolam 1 mg and dabigatran etexilate 75 mg cocktail, darolutamide 600 mg.

Structures are written as SMILES. Where two headings read alike, the source gives them in different places.

Consider five compounds from publication PMC6828636 (European Journal of Drug Metabolism and Pharmacokinetics, 2019).

By IC50 is commonly meant the concentration at which inhibition is half-maximal. The term Ki denotes a dissociation constant, usually derived from enzyme kinetics or from competition with a known ligand.

Chain of CYP3A4 (P08684 whole entry): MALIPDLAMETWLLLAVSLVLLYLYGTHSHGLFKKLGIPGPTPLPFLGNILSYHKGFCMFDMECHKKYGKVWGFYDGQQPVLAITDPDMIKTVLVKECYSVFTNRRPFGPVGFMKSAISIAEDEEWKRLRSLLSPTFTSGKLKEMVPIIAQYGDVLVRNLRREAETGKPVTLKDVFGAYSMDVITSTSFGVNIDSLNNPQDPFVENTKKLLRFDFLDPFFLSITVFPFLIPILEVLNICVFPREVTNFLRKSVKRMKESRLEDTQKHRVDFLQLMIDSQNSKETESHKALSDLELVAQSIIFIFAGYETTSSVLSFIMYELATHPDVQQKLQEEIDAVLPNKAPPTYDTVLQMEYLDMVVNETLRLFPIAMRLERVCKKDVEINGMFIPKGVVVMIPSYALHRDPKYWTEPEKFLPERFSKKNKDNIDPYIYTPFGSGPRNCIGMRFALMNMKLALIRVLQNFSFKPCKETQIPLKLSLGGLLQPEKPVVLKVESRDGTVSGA
Chain of UGT1A9 (O60656 26-530): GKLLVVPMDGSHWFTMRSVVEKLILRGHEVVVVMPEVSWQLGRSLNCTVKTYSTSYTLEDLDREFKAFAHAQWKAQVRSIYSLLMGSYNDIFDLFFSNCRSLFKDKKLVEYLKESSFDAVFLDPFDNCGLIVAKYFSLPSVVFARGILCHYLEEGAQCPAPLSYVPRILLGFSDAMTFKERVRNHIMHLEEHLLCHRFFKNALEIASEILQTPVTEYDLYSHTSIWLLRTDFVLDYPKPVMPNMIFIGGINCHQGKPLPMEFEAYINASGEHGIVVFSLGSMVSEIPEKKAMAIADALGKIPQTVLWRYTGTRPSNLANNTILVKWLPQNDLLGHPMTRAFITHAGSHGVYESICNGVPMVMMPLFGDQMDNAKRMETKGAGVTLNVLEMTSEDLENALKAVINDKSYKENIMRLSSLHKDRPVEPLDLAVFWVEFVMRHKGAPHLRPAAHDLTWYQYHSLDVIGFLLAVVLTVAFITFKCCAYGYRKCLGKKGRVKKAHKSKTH
Chain of CYP2D6 (P10635 whole entry): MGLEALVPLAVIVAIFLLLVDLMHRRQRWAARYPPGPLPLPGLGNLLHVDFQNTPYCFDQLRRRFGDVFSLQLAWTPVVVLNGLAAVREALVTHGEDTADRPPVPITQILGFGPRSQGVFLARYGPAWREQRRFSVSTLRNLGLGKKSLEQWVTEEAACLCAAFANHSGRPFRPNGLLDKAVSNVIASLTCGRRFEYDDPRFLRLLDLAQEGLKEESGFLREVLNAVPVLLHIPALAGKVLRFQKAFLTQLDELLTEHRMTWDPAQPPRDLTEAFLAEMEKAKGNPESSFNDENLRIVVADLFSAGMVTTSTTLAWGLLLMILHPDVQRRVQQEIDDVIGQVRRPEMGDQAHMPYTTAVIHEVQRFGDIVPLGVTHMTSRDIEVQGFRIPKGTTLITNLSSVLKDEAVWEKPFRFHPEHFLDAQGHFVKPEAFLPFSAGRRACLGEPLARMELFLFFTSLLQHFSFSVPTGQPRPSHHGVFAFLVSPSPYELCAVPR
Chain of CYP2E1 (P05181 whole entry): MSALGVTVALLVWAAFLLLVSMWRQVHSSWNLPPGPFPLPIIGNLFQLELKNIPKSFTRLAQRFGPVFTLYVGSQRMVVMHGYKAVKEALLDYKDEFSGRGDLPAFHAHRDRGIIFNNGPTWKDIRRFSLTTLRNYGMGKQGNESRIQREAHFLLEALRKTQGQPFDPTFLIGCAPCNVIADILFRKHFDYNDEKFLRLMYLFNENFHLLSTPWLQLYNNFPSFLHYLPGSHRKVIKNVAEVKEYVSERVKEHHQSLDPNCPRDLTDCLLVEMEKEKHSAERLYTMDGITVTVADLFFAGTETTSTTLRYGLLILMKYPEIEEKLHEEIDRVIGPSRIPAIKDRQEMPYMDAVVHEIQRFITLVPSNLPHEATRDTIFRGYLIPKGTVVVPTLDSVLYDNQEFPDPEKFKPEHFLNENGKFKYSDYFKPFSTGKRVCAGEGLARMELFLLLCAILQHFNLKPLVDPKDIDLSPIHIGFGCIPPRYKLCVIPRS

With `C[C@@H](Cn1ccc(-c2ccc(C#N)c(Cl)c2)n1)NC(=O)c1cc([C@@H](C)O)[nH]n1` [(S,R)-darolutamide], the IC50 in data set [1] was above 50 µM; in [2], above 50 µM; in data set [3], above 50 µM; in data set [4], 36.2 µM; in data set [5], 22.6 µM; in [6], 46.7 µM. Moreover, the IC50 in data set [7], in data set [8], in data set [9] (setting [16]), in data set [9] (setting [17]), in data set [9] (setting [18]) and in data set [9] (setting [19]) was above 50 µM throughout. For the same compound, the IC50 in [10] was found to be 26.5 µM; in data set [11] (read-out: IC50, UGT1A9, substrate propofol), 12.5 µM. The Ki in [11] (read-out: Ki, UGT1A9) came to 6.32 µM. The “plasma concentration of unbound drug” value in [12] is below 600 nM.

For `C[C@H](O)c1cc(C(=O)N[C@@H](C)Cn2ccc(-c3ccc(C#N)c(Cl)c3)n2)n[nH]1` [(S,S)-darolutamide], the IC50 in [1] was above 50 µM; in data set [2] it was above 50 µM; in [3] it was above 50 µM; in [4] it was 46.3 µM; in data set [5], above 50 µM; in data set [6] it was above 50 µM. The half-inhibitory concentration (IC50) in data set [7] is 40.2 µM; in data set [8], above 50 µM; in data set [9] (setting [16]) it was above 50 µM; in data set [9] (setting [17]), above 50 µM; in [9] (setting [18]), above 50 µM; in data set [9] (setting [19]) it was above 50 µM. The IC50 in data set [10] amounted to 31.7 µM. For the same compound, the “plasma concentration of unbound drug” value in data set [12] is below 600 nM.

For the compound `Cc1ncc2n1-c1ccc(Cl)cc1C(c1ccccc1F)=NC2` [midazolam], in [13], the “tmax in the presence and absence of darolutamide” value is “comparable”; the “t½ in the presence and absence of darolutamide” value was “comparable”. In addition, the “reduction in Cmax with co-administered darolutamide versus alone” value in [13] (setting [20]) is given as around 32%.

As for `[H]/N=C(/N)c1ccc(NCc2nc3cc(C(=O)N(CCC(=O)O)c4ccccn4)ccc3n2C)cc1` [non-conjugated dabigatran, dabigatran], in [13], the “tmax in the presence and absence of darolutamide” value is reported as “comparable”; the “t½ in the presence and absence of darolutamide” value was “comparable”. In addition, in data set [13] (setting [20]), the “reduction in AUC with co-administered darolutamide versus alone” value was found to be 9% and the “reduction in Cmax with co-administered darolutamide versus alone” value is reported as 16%.

For `CC(C)c1nc(N(C)S(C)(=O)=O)nc(-c2ccc(F)cc2)c1/C=C/[C@@H](O)C[C@@H](O)CC(=O)O` [rosuvastatin], in data set [14] (healthy subjects), the “effect of darolutamide comedication on t½” value is recorded as “did not affect”. Moreover, the “increase in rosuvastatin exposure with darolutamide” value in data set [14] (healthy subjects, rosuvastatin 5 mg, darolutamide 600 mg twice daily) is given as “approximately fivefold”. The “observed exposure as % of the reported fasted AUC(0–24)” value in data set [14] (human, in vivo) is reported as 34%. Further, the “incidence of treatment-emergent AEs, alone versus with concomitant darolutamide” value in data set [14] (single doses of rosuvastatin 5 mg) is on record as “similar”. For the same compound, the “fraction absorbed (fa)” value in [15] was 0.5. Besides, in data set [15] (single dose of 5 mg rosuvastatin, healthy subjects, fasted condition), the “AUC(0–24)” value is 19.2 ng·h/mL.
